Results taken from ChEMBL document CHEMBL4673248, “Discovery and Characterization of BAY 1214784, an Orally Available Spiroindoline Derivative Acting as a Potent and Selective Antagonist of the Human Gonadotropin-Releasing Hormone Receptor as Proven in a First-In-Human Study in Postmenopausal Women” (J Med Chem, 2020).
≈ marks a conversion by molar mass, not a printed value.

How the values were obtained:
Cannabinoid receptor 1 = Cannabinoid receptor 1 (Homo sapiens, UniProt P21554); assay: Inhibition of CB1 receptor (unknown origin)
Chain of Cannabinoid receptor 1 (P21554 whole entry): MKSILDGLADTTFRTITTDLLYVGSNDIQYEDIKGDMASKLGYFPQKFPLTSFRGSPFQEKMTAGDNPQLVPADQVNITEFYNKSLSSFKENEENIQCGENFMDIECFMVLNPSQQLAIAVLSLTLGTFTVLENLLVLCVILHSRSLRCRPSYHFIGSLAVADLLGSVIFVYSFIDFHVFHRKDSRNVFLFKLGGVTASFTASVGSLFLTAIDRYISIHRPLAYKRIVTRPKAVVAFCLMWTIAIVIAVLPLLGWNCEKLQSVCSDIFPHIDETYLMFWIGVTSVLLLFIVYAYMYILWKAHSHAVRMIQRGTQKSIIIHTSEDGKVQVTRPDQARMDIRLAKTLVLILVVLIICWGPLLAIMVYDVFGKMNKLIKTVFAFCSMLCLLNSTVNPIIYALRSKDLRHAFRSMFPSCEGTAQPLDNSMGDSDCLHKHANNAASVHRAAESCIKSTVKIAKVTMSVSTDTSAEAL

[1] = Clearance in dog hepatocytes; assay type: ADME, cell-based, Canis lupus familiaris, Hepatocyte
[2] = Oral bioavailability in Wistar rat at 2 mg/kg by LC-MS/MS analysis; assay type: ADME, organism-based; settings: in vivo
Cynomolgus monkey = assay: Suppression of orchiectomy-induced increase in plasma luteinizing hormone level in cynomolgus monkey at 20 mg/kg, po measured up to 24 hrs by RIA; assay type: functional, Macaca fascicularis; settings: time hrs <=24
In short: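 Orchiectomized cynomolgus monkeys given a single oral dose of 20 mg/kg. Plasma LH suppression expressed relative to baseline levels.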

[3] = target: Mitogen-activated protein kinase 3 (Homo sapiens, UniProt P27361); assay: Inhibition of MAPK3 (unknown origin)
Chain of Mitogen-activated protein kinase 3 (P27361 whole entry): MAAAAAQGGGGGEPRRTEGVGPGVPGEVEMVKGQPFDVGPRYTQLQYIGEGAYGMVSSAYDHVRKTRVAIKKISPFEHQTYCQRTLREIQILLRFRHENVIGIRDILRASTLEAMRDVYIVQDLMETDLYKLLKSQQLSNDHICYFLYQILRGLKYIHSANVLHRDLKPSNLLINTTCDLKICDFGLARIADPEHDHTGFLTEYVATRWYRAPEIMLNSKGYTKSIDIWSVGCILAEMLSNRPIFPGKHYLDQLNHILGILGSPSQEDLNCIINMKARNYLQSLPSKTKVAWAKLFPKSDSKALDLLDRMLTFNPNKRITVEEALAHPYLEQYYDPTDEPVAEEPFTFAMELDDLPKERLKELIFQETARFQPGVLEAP

[4] = Aqueous solubility of compound at pH 6.5 incubated for 24 hrs under shaking condition by HPLC-MS/MS analysis; assay type: physicochemical; settings: aqueous solution
In short: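 Compound from 1 mM DMSO solution, pH 6.5 buffer added, shaken 24 h at rt. Filtered, dissolved compound quantified by HPLC-MS/MS.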

[5] = Chemical stability of compound at pH 1 to 10 measured up to 24 hrs by UV-HPLC analysis; assay type: physicochemical; settings: buffer, pH 1, 24 h
In short: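 10 mM DMSO stock diluted in MeCN, then into pH 1, 7 or 10 buffer. Held at 37 °C, HPLC-UV injections at 0, 1, 2 and 24 h. Recovery given as peak area relative to time zero.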

[6] = Efflux ratio of apparent permeability across basolateral to apical side over apical to basolateral side in human Caco2 cells at 2 uM measured after 2 hrs by LC-MS/MS analysis; assay type: ADME, cell-based; settings: Caco-2
In short: (§1)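 Caco-2 monolayers grown 15 d, integrity checked by TEER. Compound 2 µM added apical or basolateral in FCS-free HEPES carbonate buffer pH 7.2, incubated 2 h at 37 °C. Both compartments sampled before and after, analysed by LC-MS/MS after MeOH precipitation. Papp computed from receiver peak area, surface area and time. Efflux ratio taken as Papp B–A/Papp A–B.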

[7] = target: T1, Gonadotropin-releasing hormone receptor (Rattus norvegicus, UniProt P30969); assay: Antagonist activity at rat GnRH receptor expressed in CHO-K1 cells assessed as inhibition of buserelin-induced response preincubated for 20 mins followed by buserelin addition and measured after 60 mins by TR-FRET assay; assay type: cell-based
T1 sequence (P30969 whole entry): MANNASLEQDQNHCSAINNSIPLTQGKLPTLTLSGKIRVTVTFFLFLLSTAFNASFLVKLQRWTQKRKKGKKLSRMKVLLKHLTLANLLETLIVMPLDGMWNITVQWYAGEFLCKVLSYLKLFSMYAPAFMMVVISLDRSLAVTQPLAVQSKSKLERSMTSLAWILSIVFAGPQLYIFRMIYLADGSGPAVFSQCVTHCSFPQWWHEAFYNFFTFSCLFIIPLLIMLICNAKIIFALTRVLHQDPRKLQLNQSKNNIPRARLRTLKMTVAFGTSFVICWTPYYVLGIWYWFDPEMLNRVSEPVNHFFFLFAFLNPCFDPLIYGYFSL
In short: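 Frozen rat-receptor cells: thawed, seeded overnight in serum-containing Ham's F12, Accutase-harvested, resuspended in serum-free medium with IP1-d2, 1 h at 37 °C. 1.0 × 10^4 cells/well, 20 min compound preincubation at rt, then 1× EC80 LHRH or buserelin in HEPES stimulation buffer pH 7.4 for 60 min at 37 °C. Tb-anti-IP1 lysis (1:38), HTRF read 60 min later.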

Cytochrome P450 3A4 = Cytochrome P450 3A4 (Homo sapiens, UniProt P08684); assay: Inhibition of CYP3A4 in human liver microsomes using […] as substrate by LC-MS/MS analysis; assay type: ADME
Chain of Cytochrome P450 3A4 (P08684 whole entry): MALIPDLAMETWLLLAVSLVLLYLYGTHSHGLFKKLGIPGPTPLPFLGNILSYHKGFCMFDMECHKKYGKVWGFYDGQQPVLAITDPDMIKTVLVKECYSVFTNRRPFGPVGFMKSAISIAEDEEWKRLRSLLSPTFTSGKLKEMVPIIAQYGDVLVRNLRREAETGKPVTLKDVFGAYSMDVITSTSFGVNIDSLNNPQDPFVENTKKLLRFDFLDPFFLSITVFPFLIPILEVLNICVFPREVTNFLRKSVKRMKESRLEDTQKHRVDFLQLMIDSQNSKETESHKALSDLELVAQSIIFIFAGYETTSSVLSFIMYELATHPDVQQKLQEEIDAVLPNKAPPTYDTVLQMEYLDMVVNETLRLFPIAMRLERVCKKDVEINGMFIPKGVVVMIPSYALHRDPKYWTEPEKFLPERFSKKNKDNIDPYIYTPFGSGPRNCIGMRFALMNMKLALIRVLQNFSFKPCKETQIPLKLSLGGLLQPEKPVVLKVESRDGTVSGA

[8] = target: T2, Gonadotropin-releasing hormone receptor (Homo sapiens, UniProt P30968); assay: Inhibition of Tag-lite green-labeled agonist binding to terbium fluorophore-labeled human N-terminal SNAP-tag GnRh receptor expressed in HEK293 cells assessed as dissociation constant by TR-FRET assay; assay type: cell-based
T2 sequence (P30968 whole entry): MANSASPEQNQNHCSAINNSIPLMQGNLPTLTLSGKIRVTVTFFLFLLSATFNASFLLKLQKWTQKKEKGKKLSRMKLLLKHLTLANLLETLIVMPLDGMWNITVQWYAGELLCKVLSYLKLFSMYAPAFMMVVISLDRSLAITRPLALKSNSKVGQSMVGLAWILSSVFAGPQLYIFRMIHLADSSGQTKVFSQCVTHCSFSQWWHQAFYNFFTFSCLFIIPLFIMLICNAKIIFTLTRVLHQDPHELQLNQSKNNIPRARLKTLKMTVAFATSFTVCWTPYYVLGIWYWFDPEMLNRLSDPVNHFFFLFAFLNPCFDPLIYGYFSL

[9] = Maximum oral bioavailability in Han Wistar rat hepatocytes at 1 uM measured after 2 to 90 mins by LC-MS/MS analysis; assay type: ADME, Hepatocyte; settings: time 2-90 min, read-out: Fmax
Rattus norvegicus = assay: Suppression of ovariectomized-induced increase in plasma luteinizing hormone level in po dosed Wistar Han rat measured up to 24 hrs; assay type: functional; settings: time hrs <=24
In short: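 Ovariectomized rats given single oral doses, range 1 to 30 mg/kg. Plasma LH followed over time, with cetrorelix at 0.1 mg/kg sc as reference. ED50 calculated from the dose-response.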

[10] = Maximum oral bioavailability in cynomolgus monkey hepatocytes; assay type: ADME, Macaca fascicularis, Hepatocyte; settings: read-out: Fmax
[11] = Antagonist activity at cynomolgus monkey GnRH receptor expressed in CHO-K1 cells assessed as inhibition of buserelin-induced response preincubated for 20 mins followed by buserelin addition and measured after 60 mins by TR-FRET assay; assay type: cell-based; settings: Macaca fascicularis
In short: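 Frozen CHO-K1 cells expressing cynomolgus receptor: thawed, 1 h recovery at 37 °C with IP1-d2 tracer. 5000 cells/well in Ham's F12, 20 min preincubation with compound at rt. Buserelin added at 1× EC80 in HEPES stimulation buffer pH 7.4 with LiCl, 60 min at 37 °C. Lysis with Tb-anti-IP1 antibody (1:20), HTRF IP1 read after 60 min. Duplicates, up to 11 concentrations.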

[12] = Clearance in cynomolgus monkey hepatocytes; assay type: ADME, cell-based, Macaca fascicularis, Hepatocyte
[13] = Clearance in human hepatocytes; assay type: ADME, cell-based, Hepatocyte
[14] = Maximum oral bioavailability in human hepatocytes; assay type: ADME, Hepatocyte; settings: read-out: Fmax
[15] = Clearance in dog liver microsomes; assay type: ADME, Canis lupus familiaris, Microsome
[16] = Clearance in cynomolgus monkey liver microsomes; assay type: ADME, Macaca fascicularis, Microsome
[17] = Maximum oral bioavailability in dog liver microsomes based well stirred liver model; assay type: ADME, Canis lupus familiaris, Microsome; settings: read-out: Fmax
[18] = Lipophilicity, log D of the compound in pH 7.5 MeCN/H2O solution by reversed-phase HPLC analysis; assay type: physicochemical
In short: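 Indirect reversed-phase HPLC at pH 7.5, calibrated with n-alkan-2-ones C3–C16. Compounds applied as 0.67 mM DMSO stocks in MeCN/H2O (1:1).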

[19] = Apparent permeability across apical to basolateral side in human Caco2 cells at 2 uM measured after 2 hrs by LC-MS/MS analysis; assay type: ADME, cell-based; settings: Caco-2; in short: as §1
Cytochrome P450 2C9 = Cytochrome P450 2C9 (Homo sapiens, UniProt P11712); assay: Inhibition of CYP2C9 in human liver microsomes using diclofenac as substrate by LC-MS/MS analysis; assay type: ADME
Chain of Cytochrome P450 2C9 (P11712 whole entry): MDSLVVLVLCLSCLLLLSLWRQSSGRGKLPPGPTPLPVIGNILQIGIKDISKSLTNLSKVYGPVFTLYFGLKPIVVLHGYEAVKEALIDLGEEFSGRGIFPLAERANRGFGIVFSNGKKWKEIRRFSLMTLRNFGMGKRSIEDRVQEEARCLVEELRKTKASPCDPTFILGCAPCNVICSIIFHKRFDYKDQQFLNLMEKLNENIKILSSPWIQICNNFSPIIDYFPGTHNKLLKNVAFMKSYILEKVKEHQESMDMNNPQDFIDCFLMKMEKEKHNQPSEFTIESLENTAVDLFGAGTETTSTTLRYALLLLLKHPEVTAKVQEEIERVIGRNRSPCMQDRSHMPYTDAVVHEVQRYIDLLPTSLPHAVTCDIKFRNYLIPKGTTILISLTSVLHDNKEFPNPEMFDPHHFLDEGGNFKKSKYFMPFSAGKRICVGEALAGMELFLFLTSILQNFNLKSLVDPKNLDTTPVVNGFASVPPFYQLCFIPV

[20] = Intrinsic clearance in Han Wistar rat hepatocytes at 1 uM measured up to 90 mins by LC/MS/MS analysis; assay type: ADME, cell-based, Hepatocyte; settings: Han Wistar, read-out: CLH (converted)

IC50 (Cannabinoid receptor 1): 3.4 µM
CLH [1]: 12.2 mL/min/kg
bioavailability [2]: 48%
IC50 [3]: 4.9 µM
solubility at 24 h [4]: 7.1 µg/mL (≈ 10.6 µM)
Stabilty [5]: Stable
efflux ratio at 2 h, 2 µM [6]: 10
IC50 [7]: 0.024 µM
IC50 (Cytochrome P450 3A4): > 10 µM
Kd [8]: 0.00983 µM
Fh at 1 µM [9]: 82%
Fh [10]: 72%
IC50 [11]: 0.035 µM
CLH [12]: 11.8 mL/min/kg
CLH [13]: 1.7 mL/min/kg
Fh [14]: 93%
CLH [15]: 5.33 mL/min/kg
CLH [16]: 8.17 mL/min/kg
Fh [17]: 85%
chromatographic logD [18]: 3.6
Papp A→B at 2 h, 2 µM [19]: 1.3 ×10⁻⁶ cm/s
IC50 (Cytochrome P450 2C9): > 10 µM
CLint scaled at 1 µM [20]: 12.5 mL/min/kg
Compound: O=C(NCc1ncc(C(F)(F)F)cc1Cl)c1ccc2c(c1)C1(CCS(=O)(=O)CC1)[C@H](C1CC1)N2S(=O)(=O)c1ccc(F)cc1 [BAY-784]
Activity (Cynomolgus monkey): <=60%
ED50 (Rattus norvegicus): 4.5 mg/kg
